Source: PubChem (several laboratories)
PTK2B oligo ant = Pyk2 (human) oligomerization antagonism; Q293 cells, Pyk2 FERM NanoBiT luminescence; active compounds read low; AID 1347419; z-score (the deposit names both 25 µM and 10 µM); Q14289; 0.83% of 99,000 active;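 active means Z-score of -3 or lower, scaled per plate to the spread of control and sample wells; inactive means z-score above -3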;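 further: negative z-score means lost luminescence so less FERM oligomerization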
Ecoli tolC = blocks growth of E. coli BW25113 tolC mutant; OD615; growth inhibition, % at 10 µM (by protocol); 2.2% of 65,000 active;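 active means growth inhibition at or above a cutoff equal to the mean over every tested compound plus 3 SD, cut at about 60% in these data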;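 further: growth measured after 20 h incubation at 37 °C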
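Doses: one dose of 10 µM final / Material: E. coli BW25113 ΔtolC::kan, tolC deletion mutant strain / Buffer or medium: LB with kanamycin 50 µg/mL / Evaluation: percent growth inhibition / Detection: optical density read at 615 nm / Incubation: 37 °C, 20 h exposure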
Cav3 T inh = blocks human Cav3.2 T-type calcium channel; Cav3.2-expressing cells, Fluo-4 calcium fluorescence FDSS; active compounds read low; AID 449739; 4% of 100,000 active; O95180; B-score at 10 µM;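 active means single-dose well whose peak fluorescence ratio is a statistical outlier from its plate by either plate-standardised score or position-corrected B-score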
PostGolgi yeast = growth inhibition of a yeast mutant, post-Golgi transport screen; 0.9% of 98,000 active; post-Golgi transport phenotypic cell assay; inhibition, % at 10 µM;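 further: yeast cells grown in 1536-well plates; yeast grown about 18 h at 30C before absorbance read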
Ecoli WT expand = E. coli BW25113 growth inhibition, expanded screen; OD600 absorbance; growth inhibition, % at 100 µM; 0.15% of 98,000 active; AID 710;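 active means growth inhibition above about 50% at one test dose, limit read from the data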;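 further: growth measured after 20 h incubation at 37 °C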
PostGolgi ctrl = yeast control strain growth, post-Golgi counter-screen. efflux-deficient yeast background strain, growth absorbance A615, 16 h. inhibition, % at 10 µM. 5% of 98,000 active
* hit, by the source's call; · = no result shown. This is a sample that favours compounds with a hit; in the whole collection about 8.7% have one here. Unless noted, no stated cut-off is given here; in the data, active means inhibition above about 30%; inactive means the rest.

SMILES	PTK2B oligo ant	Ecoli tolC	Cav3 T inh	PostGolgi yeast	Ecoli WT expand	PostGolgi ctrl
CCOC(=O)N1CCN(C(=O)c2cc3sccc3n2C)CC1	-0.06	2	0.059	-1	0	2
Cc1nc(NC(=O)c2ccccc2)sc1-c1csc(NCc2ccccc2)n1	-0.66	·	-0.65	67*	-31	15
CCN(CC)S(=O)(=O)c1cccc(-c2nnc(SCCOc3ccccc3)o2)c1	-1.5	24	-4.2*	-6	-32	12
CCCCCCc1ccc(-c2ncc(N)cn2)cc1	-2.2	100*	0.012	-1	15	32*
CCOC(=O)c1snc(C(=O)NC2CCCCC2)c1N	-0.05	10	-0.28	-6	10	6
CCN(CC)C(=O)CC(c1cc(OC)c(OC)c(OC)c1)c1c(OC)cc(OC)c2c(-c3ccccc3)cc(=O)oc12 (configuration not stated)	·	·	-0.83	·	·	·
Cc1nc2ccccc2n2c(-c3ccccc3)c3c(=O)n(C)c(=O)n(C)c3c12	-0.39	·	2	17	-7	47*
Cn1nc(-c2ccccc2)c(C(=O)Nc2ccc(Cl)cc2)c1Cl	-0.22	·	0.16	10	-3	39*
Cc1cc(C)cc(N(CC(=O)NCc2ccc3c(c2)OCO3)C(=O)CCC(=O)Nc2ccccn2)c1	-2.8	9	-6.1*	4	-5	1
CC(=O)NCC(=O)OCC(=O)c1ccc2ccccc2c1	1.1	·	1.1	1	10	19
Cc1cccc(-c2nnc(NC(=O)c3ccc(Cl)cc3)o2)c1	0.45	100*	-4.4*	94*	30	81*
C=C1CCN([C@H](C(=O)NCc2ccccc2)C(C)C)S(=O)(=O)c2ccccc21	·	·	1.2	·	·	·
CC(C)NC(=O)CN1CCN(c2ncccn2)CC1	0.12	2	0.64	16	4	3
C=CCNc1cc(C)oc(=O)c1C(=O)CCC	-0.41	·	0.097	-3	5	8
O=C(O)c1cnc(-c2ccccc2)nc1Sc1ccc(Cl)cc1	-1	·	-3.3	-4	-5	23
CC(=O)c1ccc(-n2nncc2C(C)(C)C)cc1	0.53	-7	1.3	-9	-2	33*
CC1(C)Cc2c(sc3c2c(=N)n(Cc2ccco2)c(=O)n3Cc2ccccc2)CO1	-0.32	51	-2.4	-2	-2	13
COCCOC(=O)c1c(C)n(C)c2ccc(OC(=O)c3ccco3)cc12	0.08	·	0.24	-6	-3	10
C=CCOC(=O)C(C#N)c1nc2ccccc2nc1N1CCCC1 (configuration not stated)	-0.64	96*	-2.1	0	4	10
O=C(CSc1cccc(C(F)(F)F)c1)Nc1ccc(Cl)cc1Cl	1.1	·	-0.64	1	2	10
O=C(CSc1nnc(-c2ccncc2)n1-c1ccccc1)N1CCN(c2ccc(Cl)cc2)CC1	-0.25	·	·	-16	-16	5
O=C(NC1CCCCCCC1)c1c(O)c2ccccc2[nH]c1=O	-0.5	-15	-0.032	-6	-5	4
Cc1cc(C)c(Cn2c(=O)n(CCCC(=O)NCc3ccco3)c(=O)c3ccccc32)c(C)c1	-1.4	-11	·	·	·	·
Cc1csc(-c2cnn(-c3ccccc3)c2NC(=O)c2ccc(C(F)(F)F)cc2)n1	-0.78	·	-2.8	18	0	44*
O=C(Nc1nc(-c2ccc(S(=O)(=O)N3CCCC3)cc2)cs1)c1cccs1	-3.2*	42	-0.044	-12	-8	15
SMILES	PTK2B oligo ant	Ecoli tolC	Cav3 T inh	PostGolgi yeast	Ecoli WT expand	PostGolgi ctrl
Cc1ccc(C)c(N2CCN(C(=O)COc3cc(=O)n(C)c4ccccc34)CC2)c1	-0.55	12	·	2	0	38*
O=C(Nc1cccc(F)c1)C1CC(=O)N(c2ccc(Cl)cc2)C1 (configuration not stated)	0.75	8	-5.8*	-3	3	10
Cc1ccc2oc(C(Cl)(Cl)Cl)cc(=O)c2c1	0.35	·	0.23	3	8	13
CCOC(=O)C1=C(C)N=c2s/c(=C/c3ccco3)c(=O)n2C1c1cccc(OC)c1 (configuration not stated)	·	16	-2.4	-12	-24	15
C=C(C)CSc1nc(N)cc(=O)[nH]1	0.01	-2	0.97	1	12	-10
CC1CCN(S(=O)(=O)c2ccc3c(c2)CCN3C(=O)CCC(=O)O)CC1	0.31	-10	0.48	2	-4	3
O=C1COC(c2ccccc2)C2CCCCN12 (configuration not stated)	1	·	·	·	·	·
CCOC(=O)c1csc(Nc2nc3ccc(F)cc3s2)n1	-0.62	88*	·	-6	-2	24
O=C(O)C1CC(=O)N(c2ccc(Br)cc2)C1 (configuration not stated)	1.8	-21	0.54	-7	-2	42*
Cc1ccc(S(=O)(=O)/N=C2/NC(=O)/C(=C\c3ccco3)S2)cc1	-0.8	·	·	0	-12	5
CCc1nc(N2CCCCC2C)c2oc3ccccc3c2n1 (configuration not stated)	-0.77	100*	-1.4	18	9	24
CN(C)CCNC=C(C(=O)Nc1ccc(Cl)cc1Cl)C(=O)Nc1ccc(Cl)cc1Cl	0.14	·	1	40*	-6	99*
CCOC(=O)C1(C(C)(C)CC)CC(CSc2nc3ccccc3[nH]2)OC1=O (configuration not stated)	-0.15	·	-6.8*	·	·	·
Cc1sc(NC(=O)c2ccco2)nc1-c1ccc2c(c1)CC(C)N2C(=O)C1CC1 (configuration not stated)	0.31	26	-1.8	3	-10	33*
CC(C)=CC(O)C/C(C)=C/COc1ccc2ccc(=O)oc2c1 (configuration not stated)	·	·	-0.9	·	·	·
Cc1nn(-c2ccc(Cl)c(Cl)c2)c(=O)c2ccccc12	0.56	·	-1.2	-1	2	49*
CCOc1ccccc1NC(=O)C(Sc1ccccc1)c1ccccc1 (configuration not stated)	-2.1	·	-1.2	-7	2	12
COc1cc(Nc2nnc(C)s2)c(Cl)cc1Cl	-0.52	·	-0.3	-3	4	9
O=S(=O)(NCC(c1cccnc1)N1CCN(c2ccccc2)CC1)c1cc(F)ccc1F (configuration not stated)	-0.73	9	-0.073	95*	7	75*
CC(C)CC(c1nnnn1CCc1ccccc1)N1CCC(C(N)=O)CC1 (configuration not stated)	0.7	·	1.6	·	·	·
O=C(COc1ccc(Cl)cc1)N(Cc1ccccc1)c1ccccn1	-1.5	·	-4.1	-4	-11	33*
CC(C)(C)OC(=O)N[C@@H](Cc1c[nH]c2ccccc12)c1nnc(SCC(N)=O)o1	-0.01	4	0.079	7	-6	12
CS(=O)(=O)N1CCN(c2ccccc2F)CC1	-0.21	-16	1.3	7	6	31*
O=C(CSc1ccc(F)cc1)N1CCC(c2nc3ccccc3s2)CC1	-0.79	·	·	5	-4	20
O=C(CSc1ccccc1Cl)N1CCC(c2nc3ccccc3s2)CC1	0	·	-2.4	13	-47	64*
COc1ccc(C)cc1-n1nnnc1SCc1nc2ccccc2s1	-2.8	60	·	-2	-25	35*
CN(C)CCCn1c(NC(=O)C2CCCCC2)nc2ccccc21	-0.91	-4	-3.6*	1	-3	1
COC(=O)c1ccc(NC(=O)CSc2ccccn2)cc1	-0.15	·	-0.12	25	5	9
